Hits are enriched below; roughly 2.1% of the tested compounds scored in any of these assays.
Runt-SMMHC FRET – inhibitors of human RUNX1 Runt domain binding to CBFb-SMMHC. Q01196+Q13951. Cerulean-Runt/Venus-CBFb-SMMHC FRET ratio 530/480, 1 h. inhibition, % at 20 µM. hit rate 0.74% among 220,000;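 active means mean inhibition across duplicate retests at 20 µM reaching about 50%, limit read from the data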;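 further: 0% = DMSO wells and 100% = wells with excess untagged CBFb-SMMHC; inhibitors lower the FRET ratio by blocking Runt binding to CBFb-SMMHC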
MEX-5 binding – C. elegans MEX-5 TCR-2 RNA binding activity | MEX-5/FITC-TCR2 RNA binding, fluorescence polarization; hits give low values | hit rate 0.38% among 300,000 | activity score (negative = inhibition of binding), % at 10 µM | Q9XUB2;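 active means inhibition past about -25% in most replicates, and total fluorescence under double the plate's negative control median, limit read from the data; inconclusive means replicates evenly split on the limit, or fluorescence at least double controls; inactive means too little inhibition in most replicates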;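 further: 0% = DMSO and -100% = 5 µM competing unlabeled TCR2 RNA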
Target sequence (Q9XUB2 whole entry, looked up): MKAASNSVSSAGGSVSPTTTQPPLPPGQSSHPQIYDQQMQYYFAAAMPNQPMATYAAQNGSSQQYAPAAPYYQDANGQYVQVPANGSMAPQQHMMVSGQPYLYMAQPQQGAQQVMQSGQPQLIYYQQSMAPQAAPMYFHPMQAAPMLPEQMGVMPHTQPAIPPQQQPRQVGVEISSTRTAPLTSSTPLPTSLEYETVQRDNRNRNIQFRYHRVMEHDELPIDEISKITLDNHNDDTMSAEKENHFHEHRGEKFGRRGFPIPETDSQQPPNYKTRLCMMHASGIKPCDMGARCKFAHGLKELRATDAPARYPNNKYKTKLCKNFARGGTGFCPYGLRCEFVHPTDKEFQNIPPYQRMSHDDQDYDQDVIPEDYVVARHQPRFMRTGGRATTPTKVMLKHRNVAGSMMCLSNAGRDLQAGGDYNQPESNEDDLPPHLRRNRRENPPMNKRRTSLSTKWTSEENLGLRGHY
RanGTP-Impb inh – inhibitors of RanGTP-importin-beta interaction, primary screen, biochemical, FRET, CFP-Ran, YFP-importin-beta, homogeneous; cell-free CFP-Ran/YFP-importin-beta FRET ratio; AID 2216; hit rate 1.1% among 300,000; inhibition, % (no concentration beside the values);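 active means more than half of the replicate wells show a fall in the fluorescence ratio signal beyond about 16%, limit read from the data, passing the limit was not always enough; inconclusive means exactly half of the replicate wells pass the set limit; inactive means fewer than half of replicates pass the limit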;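 further: 0% = DMSO wells and 100% = Ran loaded with GDP instead of GTP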
proKLK7 act – activates the human kallikrein-7 zymogen; P49862; purified proKLK7, EDANS-DABCYL substrate fluorescence; 100% is mature enzyme control, 0% vehicle; activation, % at 7 µM; hit rate 0.9% among 370,000; AID 652039;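 active means activation above the mean of all tested compounds plus 3 SD, computed per campaign excluding outliers beyond control limits, cut at about 13% in these data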
Runt-CBFb FRET – blocks binding of human RUNX1 Runt domain to CBFb; Q01196+Q13951; Cerulean-Runt/Venus-CBFb FRET ratio 530/480, 1 h; inhibition, % at 20 µM; hit rate 0.46% among 220,000; AID 1496;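 active means inhibition over about 50% at 20 µM in the single-dose screen, limit read from the data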;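 further: 0% = DMSO wells and 100% = excess unlabeled CBFb competitor control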
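Reagent – Venus-CBFb binding partner, 100 nM · Assay system – Cerulean-tagged RUNX1 Runt domain (FRET donor) fusion protein · Input – 100 nM per protein · Incubation – two 1 h room-temperature incubations shielded from light · Measured by – FRET fluorescence · Medium – Tris buffer pH 7.5 with salts and BSA · Benchmarks – unlabeled CBFb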
Active calls of the source: *; ? = inconclusive; nt = no result shown.

SMILES	Runt-SMMHC FRET	MEX-5 binding	RanGTP-Impb inh	proKLK7 act	Runt-CBFb FRET
O=C1NC(=Nc2ccccc2Cl)S/C1=C\c1cc([N+](=O)[O-])ccc1O	nt	-40*	-98	0	nt
COc1ccc(OC)c(NC(=O)c2nc(-c3ccccc3)oc2C)c1	-4	3	1	0	-3
COc1ccc(C#Cc2ccc3c(=O)c4ccccc4n(C)c3c2)cc1	nt	2	88*	nt	nt
Cc1ccc(S(=O)(=O)N2CCOCC2)cc1C(=O)Nc1ccc2c(c1)OCCO2	nt	nt	nt	0	nt
Cc1cccc(N2CCN(C(=S)c3ccc([N+](=O)[O-])cc3)CC2)c1	14	1	0	1	46
CC(O)(c1cccc(F)c1)c1nc(-c2ccc(S(C)(=O)=O)cc2)cs1 (configuration not stated)	nt	nt	nt	0	nt
CCc1nc2ccc(C(=O)NCc3cccs3)cn2c1N(CC)CCOC	nt	nt	nt	1	nt
Cc1noc(C)c1COC(=O)c1ccc(F)c(S(=O)(=O)N2CCOCC2)c1	nt	nt	nt	0	nt
O=C(c1sccc1-c1ccccc1)N1CCN(S(=O)(=O)c2ccccc2F)CC1	nt	0	4	0	nt
O=C(CCc1ccccc1)Oc1ccccc1[N+](=O)[O-]	nt	0	3	0	nt
N#C/C(=C\c1c(N2CCCCC2)nc2ccccn2c1=O)C(=O)NCc1ccco1	81	0	1	9	65*
COc1cccc(-n2c(SCc3cc(=O)oc4cc(O)c(O)cc34)nc3ccccc3c2=O)c1	nt	0	1	-7	67*
O=C(Nc1ccc(Nc2ccncc2)cc1)c1ccc(Nc2ccnc3ccc([N+](=O)[O-])cc23)cc1	57*	1	6	0	14
O=C(/C=C/[C@H]1O[C@@H](n2cnc3c(NC(=O)c4ccccc4)ncnc32)[C@H](O)[C@@H]1O)NC1CCCCC1	nt	nt	nt	0	nt
COc1cc(C2C(C#N)=C(N)Oc3cc(N(C)C)ccc32)cc2c1OCO2 (configuration not stated)	13	-1	27*	0	-9
CC(C)(C)C1CCc2c(sc3c2C(=O)NC(c2ccco2)N3)C1 (configuration not stated)	6	0	4	0	2
CCOc1cc(N2CCOCC2)c(OCC)cc1NC(=O)C1=COCCO1	nt	nt	nt	-1	nt
Cc1ccc(S(=O)(=O)N(CC(=O)N2CCOCC2)CC(=O)N2CCOCC2)cc1	4	-3	32*	0	0
CN1/C(=C\C=C(/C#N)C(=O)Nc2ccccc2F)C(C)(C)c2ccccc21	58*	-39*	122*	0	-1
C/C(CC(=O)Nc1ccc(F)cc1)=N\NC(=O)c1ccccn1	1	-3	179*	-1	1
O=C1C=CC(=O)N1c1cccc2cccnc12	nt	nt	nt	1	nt
COc1ccc(CCNC2CC(C)N(C)CC2C)cc1OC (configuration not stated)	27	-2	27*	0	20
COc1ccc(OC)c(NC(=O)Cn2c(=O)n(CC3CCCO3)c(=O)c3cc(OC)c(OC)cc32)c1 (configuration not stated)	nt	5	-4	0	nt
CC(=O)c1cc(NC(=O)c2cccc(C(F)(F)F)c2)c(=O)oc1C	18	-1	0	0	13
Cc1ccc(-n2nc3ccc(N)cc3n2)cc1	-8	0	?	35*	0
SMILES	Runt-SMMHC FRET	MEX-5 binding	RanGTP-Impb inh	proKLK7 act	Runt-CBFb FRET
CCNC(=O)N(C(=O)NCC)n1c(C)nnc1C	3	1	1	16*	-2
CCN(CC(=O)Nc1cc(S(=O)(=O)N2CCOCC2)ccc1C)Cc1ccccc1	nt	1	-3	0	nt
COC(=O)[C@]12C[C@H](CC(=O)NCCc3ccccc3OC)C(=O)N(CCc3ccc(OC)c(OC)c3)C1=C[C@H](C1CCCC1)O[C@@H]2C	nt	nt	nt	0	nt
CC1=CC(=C(C#N)c2nc3ccccc3s2)C=C(C)N1CC1CCCO1 (configuration not stated)	-54	-36*	-2	0	-72
C=CCNc1nc(N2CCOCC2)c(C#N)c2c1CN(C)CC2	55*	-1	96*	8	32
CCc1cc2c(=O)c(-c3nc4ccccc4[nH]3)coc2c(CN2CCCCC2)c1O	3	1	-2	-1	-1
COc1ccc(CN(CC#Cc2ccc(C)cc2)C(N)=NC(=O)CCc2ccccc2)c(OC)c1	nt	nt	nt	0	nt
O=C(O[C@@H]1Cc2c(O)cc(O)cc2O[C@@H]1c1cc(O)c(O)c(O)c1)c1cc(O)c(O)c(O)c1	17	-84*	4	nt	41
S=C(NCc1ccco1)N1CCOCC1	-8	-10	22*	0	27
COc1ccc(C2C(C#N)=C(N)Oc3cc(O)ccc32)cc1C (configuration not stated)	nt	0	67*	1	nt
CC1CCCCC1NC(=O)CN1c2cccc3cccc(c23)S1(=O)=O (configuration not stated)	nt	nt	nt	8	nt
COc1ccc2nc(NCCCNC(=O)c3cc(OC)c(OC)c(OC)c3)c(C#N)cc2c1	38	-10	126*	11	57*

Screening results (PubChem BioAssay)
